# Where “and” joins values, the source holds several entries; their conditions need not be identical. Equal values may be shown once. About 140 (0.15%) of roughly 96,000 compounds were called active.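 The calls were made as follows: active = mean replicate inhibition above about 25%, with at least 55% of replicates also reaching it (limit read from the data, passing the limit was not always enough); inconclusive = only one of those two conditions met; inactive = neither condition met.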 For the sample, actives were picked, then their nearest neighbours and some compounds at random. The source holds several records for some structures; these can differ, active in one and inactive in another.
# Biological target: Lysine-specific demethylase 4C (Homo sapiens) (UniProt Q9H3R0)
# Sequence (Q9H3R0 2-372 limits assumed): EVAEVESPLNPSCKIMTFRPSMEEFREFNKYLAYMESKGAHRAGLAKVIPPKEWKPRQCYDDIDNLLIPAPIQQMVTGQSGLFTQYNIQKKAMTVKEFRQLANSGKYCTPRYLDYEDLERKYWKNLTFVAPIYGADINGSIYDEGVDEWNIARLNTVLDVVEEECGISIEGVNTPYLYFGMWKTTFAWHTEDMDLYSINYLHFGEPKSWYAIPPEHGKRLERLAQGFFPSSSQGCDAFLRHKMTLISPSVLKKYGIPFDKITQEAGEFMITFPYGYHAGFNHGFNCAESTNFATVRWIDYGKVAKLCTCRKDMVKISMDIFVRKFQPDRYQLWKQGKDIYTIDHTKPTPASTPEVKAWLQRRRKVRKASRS
# Assay: inhibitors of GASC-1 (KDM4C) histone demethylase, primary screen, biochemical, single concentration HTS (AID 720574)
# Conditions: GST-KDM4C 2-372, H3K9me3 peptide, LANCE TR-FRET; at 12.5 µM; stronger effect = higher value
# Method in brief: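 System – N-terminal GST-fused human GASC-1 (KDM4C) fragment, residues 2-372 · Input – enzyme final amount 10 nM · Technique – LANCE TR-FRET, Eu antibody, ULight-streptavidin, EDTA, ex 340 nm, em 618/671 nm · Medium – HEPES buffer, pH 7.5, plus ascorbate · Incubation – enzyme reaction 30 min, then detection 60 min, both room temperature · Reagent – H3K9me3 peptide with Fe(II)/2OG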
row,Structure (SMILES),inhibition
1,CN1CCN(C(=O)C[C@H]2CC[C@@H]3[C@H](COC[C@@H](O)CN3CC3CCCC3)O2)CC1,6.35% (inactive)
2,CCC(=O)N[C@H]1CC[C@@H](CC(=O)NCC2CC2)O[C@@H]1CO,-0.369% (inactive)
3,O=C(NCC[C@@H]1CC[C@H](NC(=O)Nc2cc(F)ccc2F)[C@@H](CO)O1)Nc1ccc(Cl)cc1,0.858% (inactive)
4,COc1ccc(-c2cn(CC[C@H]3CC[C@@H](N)[C@H](CO)O3)nn2)cc1,-0.108% (inactive)
5,C/C=C/c1ccccc1[C@H]1[C@@H](C#N)N(c2nc(CC)cs2)[C@@H]1CO,-0.26% (inactive)
6,COc1ccc(NC(=O)N(C)C[C@H]2OCCCC[C@@H](C)Oc3ccc(NC(=O)NC4CCCCC4)cc3C(=O)N([C@H](C)CO)C[C@H]2C)cc1,-1.08% (inactive)
7,COCC(=O)Nc1ccc2c(c1)[C@@H]1C[C@H](CC(=O)NCc3ccc(-c4ccccc4)cc3)O[C@H](CO)[C@@H]1O2,-3.13% (inactive)
8,O=C(Nc1ccccc1F)N[C@@H]1CC[C@@H](CCNC(=O)C2CC2)O[C@H]1CO,-1.05% (inactive)
9,CN(C)C(=O)[C@@H]1[C@@H](CO)[C@@H]2Cn3c(cccc3=O)[C@H]1N2C(=O)c1ccc(F)cc1,-1.64% (inactive)
10,COc1ccccc1S(=O)(=O)N[C@@H]1CC[C@@H](CCn2cc(C3CCCCC3)nn2)O[C@H]1CO,0.124% (inactive)
11,O=C(C[C@H]1CC[C@@H]2[C@H](COC[C@H](O)CN2Cc2ccccc2F)O1)NC1CCC1,1.48% (inactive)
12,O=C(Cc1ccncc1)N[C@@H]1CC[C@H](CCn2cc(-c3ccccc3F)nn2)O[C@H]1CO,-1.33% (inactive)
13,C/C=C/c1ccc([C@@H]2[C@@H](CO)N(C(=O)CN(C)C)C23CN(C(=O)C2CCCC2)C3)cc1,0.163% (inactive)
14,C/C=C/c1ccc([C@@H]2[C@H](CO)N(CC3CCOCC3)C23CN(S(=O)(=O)CC)C3)cc1,0.162% (inactive)
15,COC(=O)C[C@H]1C[C@H]2c3cc(NC(=O)NC4CCCCC4)ccc3O[C@H]2[C@H](CO)O1,9.44% (inactive)
16,CCC(=O)Nc1ccc2c(c1)C(=O)N(C)C[C@H](OC)[C@H](C)CN(CCC(F)(F)F)[C@H](C)CO2,-0.234% (inactive)
17,COc1ccc2c3c(n(C)c2c1)[C@@H](CO)N(C(=O)CN1CCOCC1)CC31CN(C(=O)CC2CC2)C1,-1.48% (inactive)
18,COCC(=O)Nc1ccc2c(c1)[C@H]1C[C@@H](CC(=O)NCc3ccccc3F)O[C@H](CO)[C@H]1O2,1.67% (inactive)
19,CC(C)NC(=O)N1[C@H](CNC(=O)CN(C)C)[C@@H](c2ccccc2)[C@@H]1CO,-0.351% (inactive)
20,CN1CCN(C(=O)C[C@@H]2CC[C@@H]3[C@@H](COc4ccc(NC(=O)c5ccc(F)c(F)c5)cc4C(=O)N3C)O2)CC1,-0.587% (inactive)
21,Cc1ccccc1-c1ccc(C2[C@@H]3CN(C(=O)C4CCCCC4)C[C@H]2N3)cc1 (some centres undefined),40% (active) and 1.58% (inactive)
22,COCc1cn(CC[C@@H]2CC[C@@H](NC(=O)Cc3cccnc3)[C@@H](CO)O2)nn1,1.27% (inactive)

row,Structure (SMILES),inhibition
1,CC(=O)N1CC2(C1)[C@@H](c1ccccc1)[C@@H](CO)N2C(=O)c1cnccn1,0.148% (inactive)
2,CO[C@@H]1CN(C)C(=O)c2cc(NC(=O)C3CC3)ccc2OC[C@H](C)N(Cc2ccc(F)cc2)C[C@@H]1C,-0.0715% (inactive)
3,CCCN1C[C@H](C)[C@@H](OC)CN(C)C(=O)c2ccc(NC(=O)CC)cc2OC[C@@H]1C,2.58% (inactive)
4,CC=Cc1ccc2n(c1=O)C[C@@H]1[C@@H](CO)[C@H](C(=O)N[C@H](C)c3ccccc3)N(C(=O)c3cnccn3)[C@H]21 (mixture of isomers),0.423% (inactive)
5,O=C(NC1CCCC1)[C@H]1[C@H](CO)[C@H]2Cn3c(ccc(-c4ccccc4)c3=O)[C@H]2N1CCc1ccccc1,3.27% (inactive)
6,CCC(=O)N1[C@H](C(=O)OC)[C@@H](CO)[C@@H]2Cn3c(ccc(-c4cccc(F)c4)c3=O)[C@@H]21,1.8% (inactive)
7,CC(C)NC(=O)N[C@H]1CC[C@@H](CCNC(=O)C2CCC2)O[C@@H]1CO,-2.41% (inactive)
8,COc1ccc(S(=O)(=O)N(C)C[C@H]2OCCCC[C@H](C)Oc3ccc(NC(=O)Nc4ccc5c(c4)OCO5)cc3C(=O)N([C@@H](C)CO)C[C@@H]2C)cc1,15.8% (inactive)
9,CS(=O)(=O)N1CC2(C1)[C@H](c1ccccc1)[C@@H](CO)N2C(=O)c1ccccc1,-0.995% (inactive)
10,O=C(Cc1cccnc1)N1CC(=O)N2[C@@H](CO)[C@@H](c3ccc(C#CC4CCCCC4)cc3)[C@@H]2C1,-0.852% (inactive)
11,C[C@H](CO)N1C[C@H](C)[C@@H](CN(C)C(=O)c2ccncc2)Oc2cc(/C=C/c3ccccc3)ccc2S1(=O)=O,-4.23% (inactive)
12,CC(C)(C)[S@](=O)N1Cc2cc(C(=O)N[C@@H]3CCN(Cc4ccccc4)C3)nc(-c3cccc(-c4ccncc4)c3)c2[C@@H]1CCO,-0.764% (inactive)
13,CCC(=O)Nc1ccc2c(c1)C(=O)N(C)C[C@@H](OC)[C@H](C)CN(Cc1cccnc1)[C@@H](C)CO2,-0.624% (inactive)
14,O=C(CC(F)(F)F)N1C[C@H]2[C@@H](c3ccccc31)[C@H](CO)N2C(=O)Cc1ccccc1,-2.83% (inactive)
15,Cc1ccc(S(=O)(=O)N(C)C[C@@H]2OCCCC[C@@H](C)Oc3ccc(NC(=O)Nc4ccc(C(F)(F)F)cc4)cc3C(=O)N([C@@H](C)CO)C[C@@H]2C)cc1,1.16% (inactive)
16,COCC(=O)NC[C@@H]1[C@@H](c2ccc(C3=CCCC3)cc2)[C@@H](CO)N1C(C)=O,3.61% (inactive)
17,CN(C)CC(=O)N1CC2(C1)[C@H](c1ccccc1)[C@@H](CO)N2C(=O)C1CCCCC1,-0.237% (inactive)
18,CO[C@@H](CN(C)S(=O)(=O)c1ccccc1)[C@H](C)CN(Cc1ccccc1Cl)[C@H](C)CO,1.1% (inactive)
19,CCCN1[C@@H]2c3ccc(-c4ccccc4)c(=O)n3C[C@@H]2[C@@H](CO)[C@@H]1C(=O)N(C)C,0.941% (inactive)
20,CCCC(=O)Nc1ccc2c(c1)OC[C@H](C)N(C(=O)C1CCCC1)C[C@@H](C)[C@H](OC)CN(C)C2=O,0.661% (inactive)
21,CC(C)NC(=O)N(C)C[C@@H]1OCCCC[C@@H](C)Oc2ccc(NC(=O)NC3CCCCC3)cc2C(=O)N([C@@H](C)CO)C[C@@H]1C,0.134% (inactive)
22,CN(C)C(=O)C[C@@H]1CC[C@H](NC(=O)NC2CCCCC2)[C@@H](CO)O1,-0.283% (inactive)

row,Structure (SMILES),inhibition
1,CCCNC(=O)N1CC2(C1)[C@H](c1ccccc1)[C@@H](CO)N2C(=O)C1CC1,1.13% (inactive)
2,O=C(Cc1ccccn1)N1CC(=O)N2[C@H](C1)[C@@H](c1ccc(-c3ccccc3)cc1)[C@@H]2CO,1.11% (inactive)
3,CO[C@@H]1CN(C)C(=O)c2cc(NC(=O)Nc3ccccc3F)ccc2OC[C@H](C)NC[C@H]1C,0.557% (inactive)
4,CN1C[C@H]2[C@@H](c3ccccc31)[C@@H](CO)N2C(=O)Nc1ccccc1,-2.7% (inactive)
5,CN(C)CC(=O)N1[C@@H](CO)[C@H](c2ccccc2)C12CN(C(=O)c1cccc(F)c1)C2,-0.471% (inactive)
6,COc1ccc2c3c(n(C)c2c1)[C@H](CO)N(Cc1ccc(F)cc1)CC31CN(CC2CCOCC2)C1,-0.66% (inactive)
7,O=C(Cc1ccncc1)N1CC[C@@H]2[C@@H](CO)Nc3ccc(C4=CCCCC4)cc3[C@@H]21,0.328% (inactive)
8,Cc1noc(C)c1NC(=O)N(C)C[C@@H]1OCCCC[C@H](C)Oc2ccc(NC(=O)c3ccccc3)cc2C(=O)N([C@@H](C)CO)C[C@@H]1C,1.18% (inactive)
9,O=C(NCc1ccc(F)cc1)[C@@H]1[C@@H](CO)[C@@H]2Cn3c(cccc3=O)[C@@H]2N1C(=O)c1cccnc1,-0.929% (inactive)
10,COc1ccc(CN(C)C[C@@H]2Oc3ccc(NC(=O)Nc4ccc(F)cc4)cc3CC(=O)N([C@@H](C)CO)C[C@H]2C)cc1,-0.133% (inactive)
11,COc1ccc2c3c(n(C)c2c1)[C@@H](CO)N(C(=O)Nc1ccc(F)cc1)CC31CCN(C(=O)c2cccnc2)CC1,-1.49% (inactive)
12,CN1c2ccc(-c3cccc(F)c3)cc2[C@H]2[C@H](CCN2C(=O)C2CCCC2)[C@@H]1CO,5.91% (inactive)
13,COc1ccccc1S(=O)(=O)N[C@@H]1C=C[C@H](CC(=O)NCc2cccc(F)c2)O[C@H]1CO,-0.0955% (inactive)
14,COc1ccc2c3c(n(C)c2c1)[C@@H](CO)N(C(C)=O)CC31CCN(C(=O)C2CC2)CC1,-0.393% (inactive)
15,CO[C@@H]1CN(C)C(=O)c2ccc(NC(C)=O)cc2OC[C@@H](C)N(CC2CC2)C[C@H]1C,2.5% (inactive)
16,COc1ccc2c3c([nH]c2c1)[C@@H](CO)N(Cc1ccccc1)CC31CCN(Cc2cncnc2)CC1,-1.85% (inactive)
17,O=C(C1CCCCC1)N1C[C@@H]2N[C@H](C1)C2c1ccc(-c2cccc(F)c2)cc1 (some centres undefined),4.43% (inactive) and 0.21% (inactive)
18,O=C(c1ccncc1)N1CC[C@@H]2[C@H]1c1cc(Br)ccc1N[C@@H]2CO,1.89% (inactive)
19,O=C(C[C@@H]1C[C@@H]2c3cc(NS(=O)(=O)c4ccccc4)ccc3O[C@@H]2[C@@H](CO)O1)NC1CCCCC1,-0.944% (inactive)
20,O=C(NCc1ccncn1)[C@@H]1[C@@H](CO)[C@@H]2Cn3c(ccc(-c4ccc(F)cc4)c3=O)[C@@H]2N1CC1CC1,12.7% (inactive)

# Reference: PubChem BioAssay AID720574 (Broad Institute, 2013)
